This sample holds only a part of the variants without activity.

The source of these data is the RNAGym collection of RNA variant scans (doi:10.1126/science.aae0568).

First the molecules themselves.
B1: tRNA (parent)
chain: GUUCCGUUGGCGUAAUGGUAACGCGUCUCCCUCCUAAGGAGAAGACUGCGGGUUCGAGUCCCGUACGGAACG

The variants in the data set derive from B1. In words: yeast fitness relative to wild type (ratio to wild type); higher = fitter; tRNA-Arg(CCU), competitive growth, 37 C, YPD. In outline:
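Amplicons of the tRNA-Arg(CCU) gene were sequenced, 100-nucleotide paired-end, from the start population and from each end population of a pooled yeast competition. The competition, in six parallel replicates, lasted 24 hours in YPD at 37°C. Fitness relative to wild type was calculated from changes in genotype frequencies. Genotypes had to have ≥ 100 starting reads, and estimates < 0.5 were set to 0.5.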
As for C24A A37G, the yeast fitness amounted to 0.513.

Consider U8A C27G G39A C46U G67A, for which the yeast fitness was at most 0.5.

As for A15U A21C C24G C29U A42C C55A, the yeast fitness is at most 0.5.

Regarding C5U G48A G51C, the yeast fitness is at most 0.5.

Take C4A C5G C27U U53A A69U: the yeast fitness is at most 0.5.

With C30G U47G A65G, the yeast fitness is at most 0.5.

As to A43G C46G G56C, the yeast fitness is at most 0.5.

Consider A14C G17C U26A G41C, for which the yeast fitness was at most 0.5.

C11U A15U C34A: the yeast fitness was 0.588.

Consider U3C U8A U19A, for which the yeast fitness was 0.63.

As to C4U A45C A69U, the yeast fitness was 0.822.

As to C24A C27U A40U G44C A57U G67C, the yeast fitness is at most 0.5.

Turning to A15U U16A, the yeast fitness was determined as 0.705.

G6A C24U U28A C60U: the yeast fitness is at most 0.5.

On to G12A U13G C61U G67C, for which the yeast fitness was found to be 0.678.

In the case of C30A A69C, the yeast fitness worked out at 1.03.

For G9A G12U A14U A65U, the yeast fitness is at most 0.5.

For the variant C22G A70G, the yeast fitness stood at 0.86.

Take U13C A20U G39C A43C C49A U53A: the yeast fitness was at most 0.5.

As to C24A G44A U54C G56C, the yeast fitness is at most 0.5.

For the variant C31G A36U G39A C62U, the yeast fitness was at most 0.5.

Consider C22G G23U, for which the yeast fitness came out at 0.73.

On to U32A C46U G63C, for which the yeast fitness was at most 0.5.

As for G12A A20G, the yeast fitness was 0.923.

Take C22G A42C: the yeast fitness was 0.635.

For C11U G50C C61U, the yeast fitness was 0.581.

Consider G10A A15G C55U, for which the yeast fitness amounted to 0.591.

For the variant A40G A42G, the yeast fitness was found to be 0.986.

As to C31U G39A A45C, the yeast fitness worked out at 0.677.

With A14U G17C C24A C30G, the yeast fitness is 0.524.

For the variant U26C U28C, the yeast fitness is 0.81.

On to U2C A37G G39A, for which the yeast fitness is at most 0.5.

G50A A65C: the yeast fitness was 0.887.

As to U3G A40G C46A, the yeast fitness is 0.665.

As for A14C C29U A36G A45U A70G, the yeast fitness was determined as 0.548.

In the case of U2G G44C C55G, the yeast fitness is at most 0.5.

For C24U C55G G63C, the yeast fitness worked out at 0.528.

In the case of U2C G48A, the yeast fitness is 0.928.

Regarding U3A C11A, the yeast fitness was determined as 0.607.

Turning to U3G C27A, the yeast fitness came to 0.633.

As to G6A U16A A36C, the yeast fitness was at most 0.5.

As to C34U C49U A65C, the yeast fitness is 0.612.

As for A14G A70U, the yeast fitness is 0.662.

For U3A, the yeast fitness was 1.

As to C5A A14C A21U C34U G38C, the yeast fitness is at most 0.5.

With U8C A45U C49U, the yeast fitness is 0.714.

For C31G C61U, the yeast fitness came to 0.834.

As to U8G A21C G50A G56A, the yeast fitness was at most 0.5.

On to C5U U16C C31A G67C, for which the yeast fitness is at most 0.5.

As for C29U C33A, the yeast fitness turned out to be 0.7.

As to U7A U16C A21U U26A C46U, the yeast fitness came to 0.681.

As for U8A A21C G56C, the yeast fitness was at most 0.5.

As for C27U G58A A70G, the yeast fitness stood at 0.753.

Regarding G44A C66G, the yeast fitness amounted to 0.641.

For A14U A21G G39C A45G G63C, the yeast fitness is at most 0.5.

As for A20C A37C A43G C62U, the yeast fitness was at most 0.5.

For the variant G9A C11U A36C C49G U53G, the yeast fitness was at most 0.5.

For C24G C46U A70U, the yeast fitness is 0.642.

As to A43G C46U, the yeast fitness is 0.92.

For U7G C27A, the yeast fitness stood at 0.744.

With U3G C5U G10A G18C C24U A45C, the yeast fitness was determined as 0.553.

With A42U G52A C62U, the yeast fitness turned out to be 0.754.

Consider C4G U64C G68C, for which the yeast fitness came out at 0.632.

As for U8C A65C, the yeast fitness turned out to be 0.964.

Turning to U32C A42U, the yeast fitness was determined as 0.974.

In the case of C4U U59A, the yeast fitness was determined as 0.999.

Turning to U2C C46A, the yeast fitness came to 0.942.

Regarding C5U C61U A70G, the yeast fitness was found to be 0.609.

For the variant C11U G23A, the yeast fitness is 0.952.

Take U2A A43C C49U: the yeast fitness was 0.602.

On to G10C A36G C49U, for which the yeast fitness turned out to be 0.551.

On to C11U U35C A42G, for which the yeast fitness was at most 0.5.

For A14U A42G A43G C66G, the yeast fitness was at most 0.5.

U7G G58C C66U: the yeast fitness was 0.645.

Regarding C29U C33A C34U C46G, the yeast fitness was at most 0.5.

Consider C4U U64G, for which the yeast fitness is 1.09.

As for C22G C29G A42C A45C C61G A69U, the yeast fitness is at most 0.5.

On to U8C A21U U32A C49U C55U, for which the yeast fitness was at most 0.5.

Regarding C27A G58A C66G, the yeast fitness came out at 0.512.

Consider U3C C46A A70C, for which the yeast fitness was 1.12.

As to G25A A40U A45G C60A, the yeast fitness was at most 0.5.

As to U19C G48C C55U, the yeast fitness is at most 0.5.

Take C33U G39A A57G C66U: the yeast fitness came to 0.557.

Turning to G9A A21U A36G A40C, the yeast fitness was at most 0.5.

In the case of C4G U35C C55G, the yeast fitness is at most 0.5.

As to C34A G41A C55G, the yeast fitness was at most 0.5.

Consider G12A A21G A40U G67U, for which the yeast fitness was at most 0.5.

Consider C33A G39C C49U U54A, for which the yeast fitness is at most 0.5.

As for U13C G67U, the yeast fitness was 0.719.

Take C22A C55G: the yeast fitness amounted to 0.63.

Consider C31G U59A A65U C66A, for which the yeast fitness is at most 0.5.

For the variant G50A C55G, the yeast fitness turned out to be 0.514.

Take C5U U19C C66G: the yeast fitness stood at 0.606.

Regarding C5G U13G A14U G48C, the yeast fitness was at most 0.5.

For the variant G12A C22G, the yeast fitness was 1.

As for U19C G44C A69U, the yeast fitness is 0.762.

For U8A C11U A37U U64A, the yeast fitness turned out to be 0.545.

With C29U A37C, the yeast fitness was determined as 0.894.

Regarding A42C, the yeast fitness turned out to be 0.967.

As for C5U C30U, the yeast fitness worked out at 0.942.

On to A42C G48C C55U, for which the yeast fitness came out at 0.557.

With C22U G23A A70C, the yeast fitness is at most 0.5.

Turning to C27G G41A, the yeast fitness worked out at 1.03.

In the case of C11U A21U A43C G68C, the yeast fitness is at most 0.5.

With C55G U59A C62U, the yeast fitness was at most 0.5.

With G10A C29G G56C U59A, the yeast fitness was at most 0.5.

For C49G G50A G68C A69G, the yeast fitness was at most 0.5.

Regarding G10A C27A A36U A37U G48C, the yeast fitness is at most 0.5.

For A15C C22U U54A, the yeast fitness came out at 0.636.

Take C4G U8A G12A G48A A69C: the yeast fitness stood at 0.573.

A15C C22G A43C: the yeast fitness was at most 0.5.

With C5U G18A A40U U47C U53C G68A, the yeast fitness is at most 0.5.

Consider A21U C55G C60A C61G C66G, for which the yeast fitness was at most 0.5.

For the variant G23A C30U A37U G41C, the yeast fitness was found to be 0.634.

C11G A14C C30G A45G U53C: the yeast fitness was 0.531.

As to A20U, the yeast fitness stood at 0.986.

In the case of U2G C5U A21C G48A G50C, the yeast fitness is at most 0.5.

Take C5G C27U G41C A57C: the yeast fitness is 0.565.

C11G A36C: the yeast fitness is at most 0.5.

As for U2G G18C G23U C27U U64A, the yeast fitness was at most 0.5.

For the variant A21U C30A U32A U35G G67A, the yeast fitness was at most 0.5.

Consider G6A C34U A40G G68A, for which the yeast fitness is at most 0.5.

In the case of A15G C31G U35C A43C A57C G58A, the yeast fitness is at most 0.5.

Regarding U7A C31U C34G, the yeast fitness was at most 0.5.

Turning to C5A G17A A40G C46A, the yeast fitness was at most 0.5.

In the case of U16C U26C G58A, the yeast fitness was determined as 1.11.

For C4U G17A C33G, the yeast fitness is at most 0.5.

As to C4U G25C A45C C46A, the yeast fitness stood at 0.733.

For U2A A69U, the yeast fitness is 0.874.

With U19C C27A U54G, the yeast fitness was at most 0.5.

G51A G56A C62G: the yeast fitness was at most 0.5.

As for C4G C5U C22G U64A, the yeast fitness is 0.542.

Consider U3C C49G A65U, for which the yeast fitness stood at 0.658.

With G10C G18C C22U U26G C30U A40G, the yeast fitness was at most 0.5.

Consider C22U G25C C33U A37U, for which the yeast fitness was at most 0.5.

Regarding A14C G25C, the yeast fitness came to 0.583.

A42G U59C: the yeast fitness was 0.714.

For the variant U3C U7C U8A A15U G50A U53A, the yeast fitness was at most 0.5.

With U7A C11G C29U, the yeast fitness is 0.555.

In the case of C5A A14C A45G, the yeast fitness is at most 0.5.

For C33U A36C U54C, the yeast fitness was at most 0.5.

Take G18C A20G C29A C49U A69U: the yeast fitness was at most 0.5.

For the variant C31U G48C C55A C60G A69G, the yeast fitness was at most 0.5.

For C11G C24G U54C G67C, the yeast fitness was at most 0.5.

For the variant G10C A43G, the yeast fitness amounted to 0.739.

With C49A A69U, the yeast fitness came to 0.681.

For G9C A40U C66U, the yeast fitness is 0.622.

C31G A43G: the yeast fitness stood at 0.982.

As for C11G C29U A69U, the yeast fitness is 0.543.

Take C11A C34U A42G: the yeast fitness is at most 0.5.

Consider U28C G41C C60A C66U, for which the yeast fitness is at most 0.5.

Take C30U G38A G68C: the yeast fitness amounted to 0.574.

Take U26A C34U A43U C66G: the yeast fitness came to 0.628.

As for A45U G67A, the yeast fitness turned out to be 0.767.

Take A15G U64C A69C: the yeast fitness amounted to 0.775.

For G6C A20G, the yeast fitness worked out at 0.773.

On to U3A A21G A45U G67C, for which the yeast fitness was at most 0.5.

As for U13G A65C A70G, the yeast fitness is 0.619.

For the variant U28C A42C A43C C55G A57G, the yeast fitness is at most 0.5.

As for U47C A69C, the yeast fitness was determined as 1.07.

In the case of U2A G48A G50C U59C C60A, the yeast fitness was at most 0.5.

G10A C11A C60A: the yeast fitness was at most 0.5.

In the case of U2A G41C G50C, the yeast fitness is at most 0.5.

Consider U19A G52C, for which the yeast fitness was determined as 0.656.

As for U13A C31U C46A, the yeast fitness was determined as 0.665.

Consider U35C A45G C62A, for which the yeast fitness is at most 0.5.

For the variant A42G C60U A69G A70U, the yeast fitness is at most 0.5.
